Results of several laboratories.
KCNA1: Potassium voltage-gated channel subfamily A member 1 (KCNA1, Homo sapiens, UniProt Q09470)

SMILES | target | assay | system | setting | quantity | result
CNc1ncc2c(/C=C/C(=O)N3CCC(OC)CC3)nn(Cc3cccc(C(F)(F)F)c3)c2n1 | Cyclin-dependent kinase 3, with cyclin E1 (CDK3, Homo sapiens, UniProt Q00526) | enzyme activity, inhibitor, radiometric |  | 1 µM | remaining activity | 93%
Cc1cc([C@@H](C)Nc2ccccc2C(=O)O)c2nc(N3CCC(F)(F)CC3)c(C#N)c(=O)n2c1 | Insulin receptor (INSR, Homo sapiens, UniProt P06213) | binding, competition with immobilised ligand |  | 1 µM | remaining binding | 100%
CC[C@H](C)[C@H](NC(=O)[C@H](CCC(N)=O)NC(=O)[C@H](CCCNC(=N)N)NC(=O)[C@H](CO)NC(=O)[C@H](Cc1c[nH]cn1)NC(=O)[C@@H]1CCCN1C(=O)[C@H](C)NC(=O)[C@H](CO)NC(=O)[C@H](CC(C)C)NC(=O)CNC(=O)[C@@H]1CCCN1C(=O)[C@H](CCC(N)=O)NC(=O)[C@H](CCC(N)=O)NC(=O)[C@H](CCCNC(=N)N)NC(=O)[C@H](CO)NC(=O)CNC(=O)[C@H](CO)NC(=O)[C@H](CO)NC(=O)[C@H](CCC(=O)O)NC(=O)[C@@H]1CCCN1C(=O)[C@@H]1CCCN1C(=O)[C@@H]1CCCN1C(=O)[C@H](CO)NC(=O)[C@H](CC(C)C)NC(=O)[C@H](CO)NC(=O)[C@@H](NC(=O)CN)[C@@H](C)O)C(=O)N1CCC[C@H]1C(=O)N[C@@H](C)C(=O)N1CCC[C@H]1C(=O)N[C@@H](CCC(N)=O)C(=O)NCC(=O)N[C@@H](C)C(=O)N[C@H](C(=O)N[C@@H](CC(C)C)C(=O)N[C@H](C(=O)N[C@@H](CCC(N)=O)C(=O)N[C@@H](CCCNC(=N)N)C(=O)N[C@@H](CCC(=O)O)C(=O)N[C@@H](CCCCN)C(=O)N[C@@H](CC(=O)O)C(=O)N[C@@H](CC(C)C)C(=O)N1CCC[C@H]1C(=O)N[C@@H](CC(N)=O)C(=O)N[C@@H](Cc1ccc(O)cc1)C(=O)N[C@@H](CC(N)=O)C(=O)N[C@@H](Cc1c[nH]c2ccccc12)C(=O)N[C@@H](CC(N)=O)C(=O)N[C@@H](CO)C(=O)N[C@@H](Cc1ccccc1)C(=O)NCC(=O)N[C@@H](CC(C)C)C(=O)N[C@@H](CCCNC(=N)N)C(=O)N[C@@H](Cc1ccccc1)C(N)=O)C(C)C)C(C)C | KiSS-1 receptor (KISS1R, Homo sapiens, UniProt Q969F8, N119A) | inositol phosphate, agonist | HEK293 |  | Emax | 93.6%
O=C(O)CNc1cccc(CN(Cc2ccc(-n3cccn3)cc2)S(=O)(=O)c2cccnc2)n1 | Prostaglandin E2 receptor EP2 subtype (PTGER2, Homo sapiens, UniProt P43116) | ligand displacement, radioligand |  | 10 µM | inhibition | 95%
Cc1nnc(SCC2=C(C(=O)O)N3C(=O)[C@@H](NC(=O)Cn4cnnn4)[C@H]3SC2)s1 | KCNA1 | ion current, inhibitor, patch clamp |  | 3 µM | inhibition | 4.29%
C=CC(=O)N1CCC(COCC(=O)N2CCN(c3nc(-c4cnc(N)nc4C(F)F)nc(N4CCOC[C@@H]4C)n3)CC2)CC1 | Dual specificity protein kinase CLK2 (CLK2, Homo sapiens, UniProt P49760) | binding, competition with immobilised ligand |  | 1 µM | remaining binding | 79%
CC(C)NCC(O)COc1cccc2ccccc12 (stereo not shown) | KCNA1 | ion current, inhibitor, patch clamp |  | 10 µM | inhibition | 20.2%
COc1ccc(S(=O)(=O)N(CC(=O)NO)CC(C)C)cc1 | Collagenase 3 (MMP13, Homo sapiens, UniProt P45452) | enzyme activity, inhibitor |  | 0.5 µM | inhibition | 51.2%
COc1cc(-c2cncc3c2CN(C)Cc2cc(N4CCNCC4)ccc2-3)cc(OC)c1OC | Serine/threonine-protein kinase N2 (PKN2, Homo sapiens, UniProt Q16513) | enzyme activity, inhibitor |  | 1 µM | remaining activity | 112%
CCCN1C[C@H](CSC)C[C@@H]2c3cccc4[nH]cc(c34)C[C@H]21 | KCNA1 | ion current, inhibitor, patch clamp |  | 10 µM | inhibition | 19.6%
